Data from ChEMBL document CHEMBL1772956, “Synthesis and binding affinity of novel mono- and bivalent morphinan ligands for κ, μ, and δ opioid receptors” (Bioorg Med Chem, 2011).
Calls of active or inactive are those of the source. The calls are words filed in the database; no cut-off is given here.

biological target: T1, Mu-type opioid receptor (Homo sapiens, UniProt P35372); assay: Antagonist activity at human mu-opioid receptor expressed in CHO cells assessed as inhibition of DAMGO-induced [35S]GTPgammaS binding after 60 mins by scintillation counting relative to control; format: functional, cell-based; details: not given
T1 sequence (P35372 whole entry): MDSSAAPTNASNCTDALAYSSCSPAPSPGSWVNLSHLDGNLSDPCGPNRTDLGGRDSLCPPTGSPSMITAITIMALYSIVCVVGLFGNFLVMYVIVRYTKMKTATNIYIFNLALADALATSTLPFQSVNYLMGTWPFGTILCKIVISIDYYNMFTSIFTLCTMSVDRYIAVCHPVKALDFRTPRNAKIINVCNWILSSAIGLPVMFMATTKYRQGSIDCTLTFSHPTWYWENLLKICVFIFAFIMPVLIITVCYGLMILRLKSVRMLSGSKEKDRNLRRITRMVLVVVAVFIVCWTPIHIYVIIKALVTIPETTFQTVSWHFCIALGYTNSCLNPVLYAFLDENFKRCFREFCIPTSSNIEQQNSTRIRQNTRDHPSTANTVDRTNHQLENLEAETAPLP
How it was run: (§1)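 Human μ receptor CHO membranes were incubated with 200 nM DAMGO to drive [35S]GTPγS (0.08 nM) binding, with 12 compound concentrations up to 10 μM, in Tris pH 7.4/GDP/MgCl2/EGTA/NaCl buffer, 60 min at 30°C. Nonspecific binding was with 10 μM GTPγS. Samples were filtered and counted.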

| SMILES | Imax [%] |
| --- | --- |
| O=C(CCCCCCCCC(=O)Oc1ccc2c(c1)[C@@]13CCCC[C@@]1(O)[C@@H](C2)N(CC1CCC1)CC3)Oc1ccc2c(c1)[C@@]13CCCC[C@H]1[C@@H](C2)N(CC1CCC1)CC3 | 50 |
| c1c2c(cc3sc(NCCCCCCCCCCNc4nc5cc6c(cc5s4)C[C@@H]4[C@@H]5CCCC[C@]65CCN4CC4CC4)nc13)C[C@@H]1[C@@H]3CCCC[C@]23CCN1CC1CC1 | 71 |
| C=CCN1CC[C@]23c4c5ccc(OC(=O)CCCCCCCCC(=O)Oc6ccc7c(c6)[C@@]68CCCC[C@@]6(O)[C@@H](C7)N(CC6CCC6)CC8)c4O[C@H]2C(=O)CC[C@@]3(O)[C@H]1C5 | 73 |

biological target: T2, Kappa-type opioid receptor (Homo sapiens, UniProt P41145); assay: Agonist activity at human kappa-opioid receptor expressed in CHO cells assessed as stimulation of [35S]GTPgammaS binding after 60 mins by scintillation counting relative to control; format: functional, cell-based; details: not given
T2 sequence (P41145 whole entry): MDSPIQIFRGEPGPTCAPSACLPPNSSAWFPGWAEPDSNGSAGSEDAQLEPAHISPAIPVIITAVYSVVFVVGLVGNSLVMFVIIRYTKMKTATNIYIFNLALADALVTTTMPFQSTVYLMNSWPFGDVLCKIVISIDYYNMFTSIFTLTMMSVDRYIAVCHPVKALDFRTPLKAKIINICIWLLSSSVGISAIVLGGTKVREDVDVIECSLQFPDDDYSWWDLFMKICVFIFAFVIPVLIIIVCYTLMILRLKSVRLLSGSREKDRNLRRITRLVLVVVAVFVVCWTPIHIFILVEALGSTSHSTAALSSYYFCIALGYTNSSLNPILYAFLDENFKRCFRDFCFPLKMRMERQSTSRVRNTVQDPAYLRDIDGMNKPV
How it was run: (§2)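 Membranes from CHO cells stably expressing human κ or μ opioid receptor were incubated with 12 compound concentrations in 50 mM Tris-HCl pH 7.4 with 3 μM GDP, 3 mM MgCl2, 0.2 mM EGTA and 100 mM NaCl. [35S]GTPγS was 0.08 nM final, 60 min at 30°C, and 10 μM GTPγS gave nonspecific binding. Samples were filtered and counted. EC50 and Emax (% stimulation over basal) came from three experiments in triplicate.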

| SMILES | Emax [%] |
| --- | --- |
| O=C(CCCCCCCCC(=O)Oc1ccc2c(c1)[C@@]13CCCC[C@@]1(O)[C@@H](C2)N(CC1CCC1)CC3)Oc1ccc2c(c1)[C@@]13CCCC[C@H]1[C@@H](C2)N(CC1CCC1)CC3 | 100 |
| c1c2c(cc3sc(NCCCCCCCCCCNc4nc5cc6c(cc5s4)C[C@@H]4[C@@H]5CCCC[C@]65CCN4CC4CC4)nc13)C[C@@H]1[C@@H]3CCCC[C@]23CCN1CC1CC1 | 130 |
| C=CCN1CC[C@]23c4c5ccc(OC(=O)CCCCCCCCC(=O)Oc6ccc7c(c6)[C@@]68CCCC[C@@]6(O)[C@@H](C7)N(CC6CCC6)CC8)c4O[C@H]2C(=O)CC[C@@]3(O)[C@H]1C5 | 74 |

biological target: T2, Kappa-type opioid receptor; assay: Agonist activity at human kappa-opioid receptor expressed in CHO cells assessed as stimulation of [35S]GTPgammaS binding after 60 mins by scintillation counting; format: functional, cell-based; details: not given; how it was run: as §2

| SMILES | EC50 [nM] |
| --- | --- |
| O=C(CCCCCCCCC(=O)Oc1ccc2c(c1)[C@@]13CCCC[C@@]1(O)[C@@H](C2)N(CC1CCC1)CC3)Oc1ccc2c(c1)[C@@]13CCCC[C@H]1[C@@H](C2)N(CC1CCC1)CC3 | 0.84 |
| c1c2c(cc3sc(NCCCCCCCCCCNc4nc5cc6c(cc5s4)C[C@@H]4[C@@H]5CCCC[C@]65CCN4CC4CC4)nc13)C[C@@H]1[C@@H]3CCCC[C@]23CCN1CC1CC1 | 7.3 |
| C=CCN1CC[C@]23c4c5ccc(OC(=O)CCCCCCCCC(=O)Oc6ccc7c(c6)[C@@]68CCCC[C@@]6(O)[C@@H](C7)N(CC6CCC6)CC8)c4O[C@H]2C(=O)CC[C@@]3(O)[C@H]1C5 | 12 |

biological target: T1, Mu-type opioid receptor; assay: Agonist activity at human mu-opioid receptor expressed in CHO cells assessed as stimulation of [35S]GTPgammaS binding after 60 mins by scintillation counting; format: functional, cell-based; details: not given; how it was run: as §2

| SMILES | EC50 [nM] |
| --- | --- |
| O=C(CCCCCCCCC(=O)Oc1ccc2c(c1)[C@@]13CCCC[C@@]1(O)[C@@H](C2)N(CC1CCC1)CC3)Oc1ccc2c(c1)[C@@]13CCCC[C@H]1[C@@H](C2)N(CC1CCC1)CC3 | 1.2 |
| c1c2c(cc3sc(NCCCCCCCCCCNc4nc5cc6c(cc5s4)C[C@@H]4[C@@H]5CCCC[C@]65CCN4CC4CC4)nc13)C[C@@H]1[C@@H]3CCCC[C@]23CCN1CC1CC1 | 22 |
| C=CCN1CC[C@]23c4c5ccc(OC(=O)CCCCCCCCC(=O)Oc6ccc7c(c6)[C@@]68CCCC[C@@]6(O)[C@@H](C7)N(CC6CCC6)CC8)c4O[C@H]2C(=O)CC[C@@]3(O)[C@H]1C5 | 2 |

biological target: T2, Kappa-type opioid receptor; assay: Antagonist activity at human kappa-opioid receptor expressed in CHO cells assessed as inhibition of U69593-induced [35S]GTPgammaS binding after 60 mins by scintillation counting; format: functional, cell-based; details: cho

| SMILES | IC50 |
| --- | --- |
| c1c2c(cc3sc(NCCCCCCCCCCNc4nc5cc6c(cc5s4)C[C@@H]4[C@@H]5CCCC[C@]65CCN4CC4CC4)nc13)C[C@@H]1[C@@H]3CCCC[C@]23CCN1CC1CC1 | Not Active |

same assay, conditions: read-out: IC50

| SMILES | IC50 [nM] |
| --- | --- |
| O=C(CCCCCCCCC(=O)Oc1ccc2c(c1)[C@@]13CCCC[C@@]1(O)[C@@H](C2)N(CC1CCC1)CC3)Oc1ccc2c(c1)[C@@]13CCCC[C@H]1[C@@H](C2)N(CC1CCC1)CC3 | 3.7 |
| C=CCN1CC[C@]23c4c5ccc(OC(=O)CCCCCCCCC(=O)Oc6ccc7c(c6)[C@@]68CCCC[C@@]6(O)[C@@H](C7)N(CC6CCC6)CC8)c4O[C@H]2C(=O)CC[C@@]3(O)[C@H]1C5 | 49 |

biological target: T2, Kappa-type opioid receptor; assay: Antagonist activity at human kappa-opioid receptor expressed in CHO cells assessed as inhibition of U69593-induced [35S]GTPgammaS binding after 60 mins by scintillation counting relative to control; format: functional, cell-based; details: not given

| SMILES | Imax |
| --- | --- |
| O=C(CCCCCCCCC(=O)Oc1ccc2c(c1)[C@@]13CCCC[C@@]1(O)[C@@H](C2)N(CC1CCC1)CC3)Oc1ccc2c(c1)[C@@]13CCCC[C@H]1[C@@H](C2)N(CC1CCC1)CC3 | 23% |
| c1c2c(cc3sc(NCCCCCCCCCCNc4nc5cc6c(cc5s4)C[C@@H]4[C@@H]5CCCC[C@]65CCN4CC4CC4)nc13)C[C@@H]1[C@@H]3CCCC[C@]23CCN1CC1CC1 | inactive |
| C=CCN1CC[C@]23c4c5ccc(OC(=O)CCCCCCCCC(=O)Oc6ccc7c(c6)[C@@]68CCCC[C@@]6(O)[C@@H](C7)N(CC6CCC6)CC8)c4O[C@H]2C(=O)CC[C@@]3(O)[C@H]1C5 | 35% |

species: Homo sapiens; assay: Selectivity ratio of Ki for human kappa opioid receptor over Ki for human mu opioid receptor; details: not given

| SMILES | Ratio Ki |
| --- | --- |
| O=C(CCCCCCCCC(=O)Oc1ccc2c(c1)[C@@]13CCCC[C@@]1(O)[C@@H](C2)N(CC1CCC1)CC3)Oc1ccc2c(c1)[C@@]13CCCC[C@H]1[C@@H](C2)N(CC1CCC1)CC3 | 1 |
| c1c2c(cc3sc(NCCCCCCCCCCNc4nc5cc6c(cc5s4)C[C@@H]4[C@@H]5CCCC[C@]65CCN4CC4CC4)nc13)C[C@@H]1[C@@H]3CCCC[C@]23CCN1CC1CC1 | 9 |
| C=CCN1CC[C@]23c4c5ccc(OC(=O)CCCCCCCCC(=O)Oc6ccc7c(c6)[C@@]68CCCC[C@@]6(O)[C@@H](C7)N(CC6CCC6)CC8)c4O[C@H]2C(=O)CC[C@@]3(O)[C@H]1C5 | 3 |

biological target: T2, Kappa-type opioid receptor; assay: biochemical; format: cell-based, CHO; details: not given

| SMILES | Ki [nM] |
| --- | --- |
| O=C(CCCCCCCCC(=O)Oc1ccc2c(c1)[C@@]13CCCC[C@@]1(O)[C@@H](C2)N(CC1CCC1)CC3)Oc1ccc2c(c1)[C@@]13CCCC[C@H]1[C@@H](C2)N(CC1CCC1)CC3 | 0.073 |
| c1c2c(cc3sc(NCCCCCCCCCCNc4nc5cc6c(cc5s4)C[C@@H]4[C@@H]5CCCC[C@]65CCN4CC4CC4)nc13)C[C@@H]1[C@@H]3CCCC[C@]23CCN1CC1CC1 | 0.27 |
| C=CCN1CC[C@]23c4c5ccc(OC(=O)CCCCCCCCC(=O)Oc6ccc7c(c6)[C@@]68CCCC[C@@]6(O)[C@@H](C7)N(CC6CCC6)CC8)c4O[C@H]2C(=O)CC[C@@]3(O)[C@H]1C5 | 0.28 |

biological target: T1, Mu-type opioid receptor; assay: Agonist activity at human mu-opioid receptor expressed in CHO cells assessed as stimulation of [35S]GTPgammaS binding after 60 mins by scintillation counting relative to control; format: functional, cell-based; details: not given; how it was run: as §2

| SMILES | Emax [%] |
| --- | --- |
| O=C(CCCCCCCCC(=O)Oc1ccc2c(c1)[C@@]13CCCC[C@@]1(O)[C@@H](C2)N(CC1CCC1)CC3)Oc1ccc2c(c1)[C@@]13CCCC[C@H]1[C@@H](C2)N(CC1CCC1)CC3 | 46 |
| c1c2c(cc3sc(NCCCCCCCCCCNc4nc5cc6c(cc5s4)C[C@@H]4[C@@H]5CCCC[C@]65CCN4CC4CC4)nc13)C[C@@H]1[C@@H]3CCCC[C@]23CCN1CC1CC1 | 38 |
| C=CCN1CC[C@]23c4c5ccc(OC(=O)CCCCCCCCC(=O)Oc6ccc7c(c6)[C@@]68CCCC[C@@]6(O)[C@@H](C7)N(CC6CCC6)CC8)c4O[C@H]2C(=O)CC[C@@]3(O)[C@H]1C5 | 19 |

biological target: Delta-type opioid receptor (Homo sapiens, UniProt P41143); assay: Displacement of [3H]naltrindole from human delta-opioid receptor expressed in CHO cells after 3 hrs by scintillation counting; format: cell-based; details: not given
Sequence (P41143 whole entry): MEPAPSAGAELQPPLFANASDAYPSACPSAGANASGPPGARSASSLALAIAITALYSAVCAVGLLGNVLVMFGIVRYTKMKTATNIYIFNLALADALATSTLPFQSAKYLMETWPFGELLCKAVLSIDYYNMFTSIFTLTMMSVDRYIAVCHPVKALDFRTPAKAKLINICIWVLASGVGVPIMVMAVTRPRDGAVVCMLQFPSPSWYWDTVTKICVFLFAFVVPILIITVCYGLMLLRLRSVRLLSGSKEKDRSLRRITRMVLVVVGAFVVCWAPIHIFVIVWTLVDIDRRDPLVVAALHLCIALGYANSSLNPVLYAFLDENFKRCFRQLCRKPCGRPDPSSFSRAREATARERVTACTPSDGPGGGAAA

| SMILES | Ki [nM] |
| --- | --- |
| O=C(CCCCCCCCC(=O)Oc1ccc2c(c1)[C@@]13CCCC[C@@]1(O)[C@@H](C2)N(CC1CCC1)CC3)Oc1ccc2c(c1)[C@@]13CCCC[C@H]1[C@@H](C2)N(CC1CCC1)CC3 | 8 |
| c1c2c(cc3sc(NCCCCCCCCCCNc4nc5cc6c(cc5s4)C[C@@H]4[C@@H]5CCCC[C@]65CCN4CC4CC4)nc13)C[C@@H]1[C@@H]3CCCC[C@]23CCN1CC1CC1 | 39 |
| C=CCN1CC[C@]23c4c5ccc(OC(=O)CCCCCCCCC(=O)Oc6ccc7c(c6)[C@@]68CCCC[C@@]6(O)[C@@H](C7)N(CC6CCC6)CC8)c4O[C@H]2C(=O)CC[C@@]3(O)[C@H]1C5 | 35 |

biological target: T1, Mu-type opioid receptor; assay: biochemical; format: cell-based, CHO; details: not given

| SMILES | Ki [nM] |
| --- | --- |
| O=C(CCCCCCCCC(=O)Oc1ccc2c(c1)[C@@]13CCCC[C@@]1(O)[C@@H](C2)N(CC1CCC1)CC3)Oc1ccc2c(c1)[C@@]13CCCC[C@H]1[C@@H](C2)N(CC1CCC1)CC3 | 0.089 |
| c1c2c(cc3sc(NCCCCCCCCCCNc4nc5cc6c(cc5s4)C[C@@H]4[C@@H]5CCCC[C@]65CCN4CC4CC4)nc13)C[C@@H]1[C@@H]3CCCC[C@]23CCN1CC1CC1 | 2.5 |
| C=CCN1CC[C@]23c4c5ccc(OC(=O)CCCCCCCCC(=O)Oc6ccc7c(c6)[C@@]68CCCC[C@@]6(O)[C@@H](C7)N(CC6CCC6)CC8)c4O[C@H]2C(=O)CC[C@@]3(O)[C@H]1C5 | 0.82 |

species: Homo sapiens; assay: Selectivity ratio of Ki for human kappa opioid receptor over Ki for human delta opioid receptor; details: not given

| SMILES | Ratio Ki |
| --- | --- |
| O=C(CCCCCCCCC(=O)Oc1ccc2c(c1)[C@@]13CCCC[C@@]1(O)[C@@H](C2)N(CC1CCC1)CC3)Oc1ccc2c(c1)[C@@]13CCCC[C@H]1[C@@H](C2)N(CC1CCC1)CC3 | 110 |
| c1c2c(cc3sc(NCCCCCCCCCCNc4nc5cc6c(cc5s4)C[C@@H]4[C@@H]5CCCC[C@]65CCN4CC4CC4)nc13)C[C@@H]1[C@@H]3CCCC[C@]23CCN1CC1CC1 | 140 |
| C=CCN1CC[C@]23c4c5ccc(OC(=O)CCCCCCCCC(=O)Oc6ccc7c(c6)[C@@]68CCCC[C@@]6(O)[C@@H](C7)N(CC6CCC6)CC8)c4O[C@H]2C(=O)CC[C@@]3(O)[C@H]1C5 | 130 |

biological target: T1, Mu-type opioid receptor; assay: Antagonist activity at human mu-opioid receptor expressed in CHO cells assessed as inhibition of DAMGO-induced [35S]GTPgammaS binding after 60 mins by scintillation counting; format: functional, cell-based; details: not given; how it was run: as §1

| SMILES | IC50 [nM] |
| --- | --- |
| O=C(CCCCCCCCC(=O)Oc1ccc2c(c1)[C@@]13CCCC[C@@]1(O)[C@@H](C2)N(CC1CCC1)CC3)Oc1ccc2c(c1)[C@@]13CCCC[C@H]1[C@@H](C2)N(CC1CCC1)CC3 | 3.4 |
| c1c2c(cc3sc(NCCCCCCCCCCNc4nc5cc6c(cc5s4)C[C@@H]4[C@@H]5CCCC[C@]65CCN4CC4CC4)nc13)C[C@@H]1[C@@H]3CCCC[C@]23CCN1CC1CC1 | 390 |
| C=CCN1CC[C@]23c4c5ccc(OC(=O)CCCCCCCCC(=O)Oc6ccc7c(c6)[C@@]68CCCC[C@@]6(O)[C@@H](C7)N(CC6CCC6)CC8)c4O[C@H]2C(=O)CC[C@@]3(O)[C@H]1C5 | 34 |
